Consider 17 compounds from ChEMBL document CHEMBL3351911, “Synthesis and evaluation of N⁶-substituted apioadenosines as potential adenosine A₃ receptor modulators” (Bioorg Med Chem, 2014).

pIC50, pKi: −log10 of the molar value. The source made the active and inactive calls. The calls are words filed in the database; no cut-off is given here.

Experiment [1] has as its target Adenosine receptor A2a (Homo sapiens) (UniProt P29274). The experiment in a line: Displacement of [3H]2-[p-(2-carboxyethyl)phenylethylamino]-50-N-ethylcarboxamidoadenosine from human recombinant A2AR expressed in HEK293 cells at 50 uM. In kind it is cell-based. The method, boiled down:
(§1)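 Percent inhibition of agonist radioligand binding measured at a single 50 μM test concentration. A1: CHO cell membranes with stably expressed human A1AR and [3H]N6-[(R)-1-methyl-2-phenylethyl]adenosine. A2A: HEK293 cell membranes with stably expressed human A2AAR and [3H]2-[p-(2-carboxyethyl)phenylethylamino]-5′-N-ethylcarboxamidoadenosine.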

For experiment [2], the target named is T1, Adenosine receptor A1 (Homo sapiens) (UniProt P30542).
T1 sequence (whole entry): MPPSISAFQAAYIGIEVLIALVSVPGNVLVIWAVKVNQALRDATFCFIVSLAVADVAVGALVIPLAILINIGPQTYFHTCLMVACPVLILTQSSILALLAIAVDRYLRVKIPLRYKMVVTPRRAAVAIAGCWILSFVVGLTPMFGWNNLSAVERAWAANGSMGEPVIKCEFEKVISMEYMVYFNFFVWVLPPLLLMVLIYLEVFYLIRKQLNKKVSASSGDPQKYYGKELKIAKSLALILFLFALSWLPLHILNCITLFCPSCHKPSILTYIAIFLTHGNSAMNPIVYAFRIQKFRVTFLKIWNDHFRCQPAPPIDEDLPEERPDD
Nature of the experiment: Displacement of [3H]N6-[(R)-1-methyl-2-phenylethyl]adenosine from human recombinant A1AR expressed in CHO cells at 50 uM. It counts as cell-based. The method, boiled down:
as §1
(In general: Displacement assays read how much labelled ligand stays bound in the presence of the test substance.)

In experiment [3] the target is T2, Adenosine receptor A3 (Homo sapiens) (UniProt P0DMS8).
T2 sequence (whole entry): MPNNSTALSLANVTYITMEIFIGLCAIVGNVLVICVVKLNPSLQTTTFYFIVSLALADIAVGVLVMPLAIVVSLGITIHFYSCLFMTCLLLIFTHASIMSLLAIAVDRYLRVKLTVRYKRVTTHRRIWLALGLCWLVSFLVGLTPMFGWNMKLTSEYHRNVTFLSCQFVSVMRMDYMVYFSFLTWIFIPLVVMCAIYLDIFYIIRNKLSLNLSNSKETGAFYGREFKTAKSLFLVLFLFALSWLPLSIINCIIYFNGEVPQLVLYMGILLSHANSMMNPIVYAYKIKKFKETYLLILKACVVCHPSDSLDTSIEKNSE
Nature of the experiment: Displacement of [125I]N6-(4-amino-3-iodobenzyl)adenosine-50-N-methyluronamide from human recombinant A3AR expressed in CHO cells at 10 uM. It counts as cell-based. Put shortly: (§2)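 Single-concentration radioligand displacement at 10 μM. Membranes came from CHO cells stably expressing human A1AR or A3AR, or HEK293 cells stably expressing human A2AAR. Agonist radioligands were [3H]N6-[(R)-1-methyl-2-phenylethyl]adenosine (A1), [3H]2-[p-(2-carboxyethyl)phenylethylamino]-5′-N-ethylcarboxamidoadenosine (A2A) and [125I]N6-(4-amino-3-iodobenzyl)adenosine-5′-N-methyluronamide (A3). Read-out was percent inhibition of binding.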

The target in experiment [4] is Adenosine receptor A2a (Homo sapiens) (UniProt P29274). Nature of the experiment: Displacement of [3H]2-[p-(2-carboxyethyl)phenylethylamino]-50-N-ethylcarboxamidoadenosine from human recombinant A2AR expressed in HEK293 cells at 10 uM. It counts as cell-based. Put shortly: as §2
The target in experiment [5] is T1, Adenosine receptor A1 (Homo sapiens). The experiment in a line: Displacement of [3H]N6-[(R)-1-methyl-2-phenylethyl]adenosine from human recombinant A1AR expressed in CHO cells at 10 uM. It counts as cell-based. The method, boiled down: as §2
Experiment [6] addresses T3, Adenosine receptor A3 (Homo sapiens, UniProt P0DMS8).
T3 sequence (P0DMS8 whole entry): T2 sequence (whole entry)
Nature of the experiment: Displacement of [125I]N6-(4-amino-3-iodobenzyl)adenosine-50-N-methyluronamide from human recombinant A3AR expressed in CHO cells. It counts as cell-based. The method, boiled down: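 Competition binding used membranes of CHO cells stably expressing human A3AR and the agonist radioligand [125I]N6-(4-amino-3-iodobenzyl)adenosine-5′-N-methyluronamide. IC50 values from competition curves were converted to Ki by Cheng-Prusoff. Values are mean ± S.E.M.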

In experiment [7] the target is T2, Adenosine receptor A3 (Homo sapiens). The experiment in a line: Modulatory activity at human recombinant A3AR expressed in CHO cells assessed as inhibition of forskolin-induced stimulation of cAMP production. In kind it is functional, cell-based. Put shortly: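 CHO cells stably expressing human A3AR were plated and grown 24 h, then washed in DMEM with 50 mM HEPES, pH 7.4. Compounds and/or agonist were added with rolipram (10 μM) and adenosine deaminase (3 units/mL). Forskolin (10 μM) was added at 45 min and incubation ran 15 more min. Cells were lysed in 0.1 M HCl. cAMP was measured by competitive binding of [3H]cAMP (2 nM) to protein kinase A, with a cAMP standard curve, filtration and scintillation counting.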
In general terms: cAMP levels reflect the balance of adenylyl cyclase and phosphodiesterase activity.

The target in experiment [8] is T3, Adenosine receptor A3. The experiment in a line: (§3) Agonist activity at human recombinant A3AR expressed in CHO cells assessed as inhibition of forskolin-induced stimulation of cAMP production. It counts as functional, cell-based.
In experiment [9] the target is T2, Adenosine receptor A3 (Homo sapiens). The experiment is described as §3. In kind it is functional, cell-based.

Sequence of Adenosine receptor A2a (Homo sapiens) (P29274 whole entry): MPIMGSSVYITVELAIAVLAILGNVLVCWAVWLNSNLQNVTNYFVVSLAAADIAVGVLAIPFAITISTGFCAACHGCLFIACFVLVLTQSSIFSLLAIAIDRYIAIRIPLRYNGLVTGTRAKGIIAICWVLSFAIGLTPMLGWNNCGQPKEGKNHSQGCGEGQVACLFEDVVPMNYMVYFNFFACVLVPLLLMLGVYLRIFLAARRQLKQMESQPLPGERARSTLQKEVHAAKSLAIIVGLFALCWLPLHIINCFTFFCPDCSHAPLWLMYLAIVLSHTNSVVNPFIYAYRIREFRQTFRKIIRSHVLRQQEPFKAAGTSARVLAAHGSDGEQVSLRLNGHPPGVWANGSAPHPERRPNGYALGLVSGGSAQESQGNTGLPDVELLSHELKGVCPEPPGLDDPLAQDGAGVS

Take `Nc1ncnc2c1ncn2[C@@H]1OC[C@@](O)(CO)[C@H]1O`: the inhibition (commonly the relative decrease from the control value, in per cent) was found to be 64% in experiment [1], 0% in [2] and 10% in experiment [3].
Regarding `CCNC(=O)OC[C@@H]1CO[C@@H](n2cnc3c(N)ncnc32)[C@@H]1O`, the values for the inhibition in experiment [4], in experiment [5] and in experiment [3] were 2%, 7% and 8%, respectively.
As for `Nc1ncnc2c1ncn2[C@@H]1OC[C@@H](CO)[C@H]1O`, the values for the inhibition in experiment [1], in experiment [2] and in experiment [3] were 76%, 74% and 7%, respectively.
Regarding `CNC(=O)OC[C@@]1(O)CO[C@@H](n2cnc3c(N)ncnc32)[C@@H]1O`, the inhibition in [4] turned out to be 10%; in experiment [5], 12%; in [3], 26%.
`OC[C@@]1(O)CO[C@@H](n2cnc3c(NCc4cccc(I)c4)ncnc32)[C@@H]1O`: the inhibition in experiment [4] worked out at 17%; in experiment [5], 27%; in experiment [3] it was 48%.
On to `Nc1ncnc2c1ncn2[C@H]1C[C@H](CO)CO1`, for which the inhibition in experiment [2] was 0%; in experiment [3], 7%.
Regarding `OC[C@@]1(O)CO[C@@H](n2cnc3c(NCc4cccc(Cl)c4)ncnc32)[C@@H]1O`, the figures for the inhibition in [4], in experiment [5] and in experiment [3] were 10%, 10% and 43%, respectively.
Consider `COc1ccc(Cl)cc1CNc1ncnc2c1ncn2[C@@H]1OC[C@](O)(CO)[C@H]1O`, for which the inhibition in experiment [4] stood at 17%; in experiment [5] it was 12%. For the same compound, the pKi – broadly, the Ki on a negative log10 scale, so that one unit is a factor of ten – on Adenosine receptor A3 [6] is 6.01. Besides, in [7], the outcome was inactive.
Regarding `CCNC(=O)OC[C@]1(O)CO[C@@H](n2cnc3c(N)ncnc32)[C@@H]1O`, the inhibition stood at 12% in [4], 9% in experiment [5] and 6% in [3].
Consider `Nc1ncnc2c1ncn2[C@@H]1OC[C@](O)(CO)[C@H]1O`, for which the results for the inhibition in [4], in [5] and in experiment [3] were 19%, 6% and 35%, respectively.
In the case of `Nc1c2ncn([C@@H]3OC[C@@](O)(CO)[C@H]3O)c2nc[n+]1Cc1cccc(Cl)c1`, the inhibition stood at 12% in [4], 6% in [5] and 3% in experiment [3].
`OC[C@]1(O)CO[C@@H](n2cnc3c(NCc4cccc(Cl)c4)ncnc32)[C@@H]1O`: the inhibition came to 15% in experiment [4], 19% in experiment [5] and 44% in experiment [3].
For the compound `Nc1ncnc2c1ncn2[C@H]1C[C@@H](CO)CO1`, the inhibition came to 15% in experiment [4], 10% in experiment [5] and 31% in [3].
On the same counts, the results for `CCNC(=O)[C@@H]1CO[C@@H](n2cnc3c(N)ncnc32)[C@@H]1O` are 9%, 8% and 10%.
On the same counts, the results for `OC[C@]1(O)CO[C@@H](n2cnc3c(NCc4cccc(I)c4)ncnc32)[C@@H]1O` are 22%, 35% and 45%.
On the same counts, the results for `Nc1ncnc2c1ncn2[C@@H]1OC[C@H](CO)[C@H]1O` are 19%, 6% and 32%.
Consider `COc1ccc(Cl)cc1CNc1ncnc2c1ncn2[C@@H]1OC[C@@](O)(CO)[C@H]1O`, for which the inhibition in [4] came to 14%; in [5], 13%. Further, the pIC50 (commonly the IC50 on a negative log10 scale, so that one unit is a factor of ten) at Adenosine receptor A3 [8] is 5.81. Moreover, in experiment [9], the Emax (commonly the size of the effect at its maximum, as opposed to the concentration needed) worked out at 50.9%. The pKi at Adenosine receptor A3 [6] was 5.51.
